Bioassay records (PubChem)
A selection: hits, their analogues and other compounds. The true share with any hit is near 0.99%.
Tn6 DDE FP: disrupts Tn6 cyclic peptide binding to fibrin D-Dimer-E complex; P02675; Fibrin DD(E) TRITC-Tn6 fluorescence polarization displacement; inhibition, % at 8.3 µM; 370,000 tested, 0.21% active; AID 720509;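 active means inhibition above a per-campaign cutoff: mean of compounds within control limits plus 3 SD, cut at about 15% in these data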
Insulin prom up: MIN6 insulin promoter up-regulation | MIN6 insulin promoter-GFP reporter, high-content imaging; active compounds read high | AID 1625 | z-score at 5 µM | 190,000 tested, 0.3% active;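 active means z-score above 3 at 5 µM with at least 500 cells counted in the well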
ABCG2 block: blocks JC-1 efflux by human ABCG2 transporter; Q9UNQ0; IgMXP3 cells, flow cytometry; inhibition, % at 6.6 µM; 190,000 tested, 0.1% active;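 active means inhibition above 80%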
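Test system: IgMXP3 cells (ABCG2) mixed with DDAO far-red-labelled CCRF-Adr cells (ABCB1). Reagent: JC-1 transporter substrate. Compound dosing: single test compound dose, 6.6 µM final. Times: 10 min compound exposure, 25 °C. Detection: flow cytometry of retained JC-1 fluorescence. Read-out basis: efflux inhibition in percent versus controls. Controls: nicardipine and DMSO wells.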
ABCB1 inh: inhibitors of human ABCB1 transporter, ABCG2 counter-screen; P08183; CCRF-Adr cells, JC-1 efflux, flow cytometry; inhibition, % at 6.6 µM; 190,000 tested, 0.067% active; AID 1326; in the data active means inhibition above about 40%;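 further: higher value means more JC-1 retained so stronger ABCB1 efflux block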
GRK2 inh: inhibitors of human GRK2 displacing RNA aptamer | 330,000 tested, 0.59% active | AID 488847 | bead flow cytometry, FAM-aptamer displacement from GRK2 | inhibition of aptamer binding, % at 10 µM | P25098;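 active means inhibition of aptamer binding above 40%, roughly 3 SD of noise, on plates passing a quality check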;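 further: median bead fluorescence of bound FAM aptamer so fluorescent compounds give negative values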
Target sequence (P25098 whole entry, looked up): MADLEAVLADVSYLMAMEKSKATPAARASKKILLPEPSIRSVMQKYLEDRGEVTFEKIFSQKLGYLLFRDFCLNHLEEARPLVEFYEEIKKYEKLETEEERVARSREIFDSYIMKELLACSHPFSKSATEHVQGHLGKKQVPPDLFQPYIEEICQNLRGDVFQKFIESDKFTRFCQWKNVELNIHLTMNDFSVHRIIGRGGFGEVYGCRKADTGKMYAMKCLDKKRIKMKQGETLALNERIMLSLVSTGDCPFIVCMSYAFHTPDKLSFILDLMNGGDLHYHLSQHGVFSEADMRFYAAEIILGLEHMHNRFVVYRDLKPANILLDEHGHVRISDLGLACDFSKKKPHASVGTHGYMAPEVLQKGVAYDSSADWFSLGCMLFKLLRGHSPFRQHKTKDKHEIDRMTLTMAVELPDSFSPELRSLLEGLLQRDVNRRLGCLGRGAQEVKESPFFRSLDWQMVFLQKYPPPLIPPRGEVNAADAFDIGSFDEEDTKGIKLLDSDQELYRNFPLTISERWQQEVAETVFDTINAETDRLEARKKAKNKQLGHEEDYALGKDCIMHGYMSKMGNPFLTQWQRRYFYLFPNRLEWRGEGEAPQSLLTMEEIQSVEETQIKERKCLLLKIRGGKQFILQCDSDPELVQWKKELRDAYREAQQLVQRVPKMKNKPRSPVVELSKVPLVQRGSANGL
DDE Tn7 FP inh: inhibitors of Tn7 peptide binding to human fibrin DD(E); FP displacement of FITC-Tn7 peptide from fibrin DD(E); 0% = median of compound wells per plate; inhibition, % at 8.3 µM; 370,000 tested, 0.13% active;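 active means inhibition above the mean of compounds falling within the control limits plus 3 SD of them, cut at about 14% in these data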
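Assay system: human fibrin DD(E). Input: DD(E) 2 µM final. Medium: Tris buffer with calcium and detergent, pH 7.8. Compound dosing: single point at 8.3 µM. Timing: 10 min plus 3 h, room temperature. Technique: fluorescence polarization of the labelled Tn7 tracer. Read-out: percent inhibition. Replicates: singlicate testing.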
Tn7 DDE conf: DD(E)-Tn7 binding inhibition, FP confirmation. shares compounds with DDE Tn7 FP inh. 460 tested, 5% active. inhibition, % at 8.3 µM. FP displacement of TRITC-Tn7 peptide from DD(E); 0% set at plate's compound-well median. AID 720628;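 active means inhibition above the campaign cutoff, the mean of compounds within control limits plus 3 SD, cut at about 14% in these data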;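 further: displacers lower polarization since freed probe rises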
DDE Tn7 FP ctr: DD(E)-Tn7 binding inhibition, counter-screen | shares compounds with DDE Tn7 FP inh | fibrin DD(E), TRITC-Tn7 probe displacement, fluorescence polarization | inhibition, % at 8.3 µM | 460 tested, 3% active | AID 720633;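 active means inhibition above the cutoff, the mean of compounds lying between the control bounds plus 3 SD of those compounds, cut at about 17% in these data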
A number is an active result; . = inactive; / = not tested or not shown.

SMILES	Tn6 DDE FP	Insulin prom up	ABCG2 block	ABCB1 inh	GRK2 inh	DDE Tn7 FP inh	Tn7 DDE conf	DDE Tn7 FP ctr
COc1ccc2c(c1)CO[C@H]([C@H](O)COC(C)=O)[C@H]2/C=C/c1ccccc1	.	/	/	/	/	15	.	.
CCC1(C)NC(=O)N(CC(=O)N2N=C(c3ccccc3)CC2c2ccc(OC)cc2)C1=O (centres undefined)	.	.	.	.	.	17	.	.
CCCC1CCC2(CCCN2CCOC(=O)Nc2cccc(Cl)c2)CC1 (centres undefined)	.	/	/	/	/	.	/	/
CN(CC(=O)Nc1ccc(F)cc1)C(=O)c1cc(-c2ccco2)nc2ccccc12	.	/	/	/	.	.	/	/
CCCCNc1ccc2c3c(cccc13)C(=O)N(CCCC)C2=O	.	/	/	/	/	47	.	19
CCCC(=O)Nn1cnc2c(c1=O)C1(CCCC1)Cc1ccccc1-2	.	.	.	.	.	.	/	/
CCN1C(Nc2ccccc2)=NC[C@@H]1CC(C)C	.	/	/	/	.	.	/	/
O=C1NC(=S)SC1=Cc1cccs1	.	/	/	/	/	14	.	.
COc1ccc(-c2ccc(C(=O)NC3CCCCC3)c3occc23)c(C)c1	.	/	/	/	/	16	.	.
CCOC(=O)CSc1nc(NCc2ccco2)c2ccccc2n1	.	.	.	.	.	15	.	.
CC1CCN(CC(O)COCCC23CC4CC(CC(C4)C2)C3)CC1 (centres undefined)	.	.	.	.	.	15	.	.
COc1cc2c(c(OC)c1)[C@H](/C=C/c1ccccc1)[C@@H]([C@H](O)CO)OC2	.	/	/	/	/	.	/	/
NC(=NCc1ccccc1)NC(=O)OCc1ccccc1	.	/	/	/	/	.	/	/
CN(C)S(=O)(=O)c1ccc(C(=O)NCc2ccco2)cc1	.	/	.	.	.	.	/	/
COc1cccc(-c2cc3nc(-c4ccco4)cc(N4CCN(C(C)=O)CC4)n3n2)c1	.	/	/	/	/	.	/	/
COc1ccc(N=Cc2cc(Cl)ccc2O)cc1Cl	.	.	.	.	.	.	/	/
O=[N+]([O-])c1ccc(NCCNc2ccc([N+](=O)[O-])cc2)cc1	.	/	/	/	/	.	/	/
COCCN1CCCC(CNCc2cn(C)nc2-c2ccc(Oc3ccccc3)cc2)C1 (centres undefined)	.	.	.	.	.	15	.	.
CC1(C)CC2(CC(C)(C(=O)CSc3nc4ccccc4s3)OC2=O)C(=O)O1 (centres undefined)	.	.	.	.	.	18	.	.
CCCC/C=C1/[C@@H](c2ccc(Cl)cc2)N(Cc2ccc3c(c2)OCO3)C2=N[C@@H](c3ccccc3)CC(=O)N21	.	/	/	/	/	.	/	/
Cc1noc(C)c1S(=O)(=O)Nc1ccc2c(c1)C(=O)N([C@@H](C)CO)C[C@H](C)[C@@H](CN(C)Cc1ccc(C(F)(F)F)cc1)OCCCC[C@H](C)O2	.	/	/	/	/	14	.	.
O=C(Cn1nnc(-c2ccc(F)cc2)n1)Nc1ccc2c(c1)OCCO2	.	.	.	.	.	15	.	.
COC(=O)CC[C@H](/C=C/C(=O)OC(C)(C)C)Sc1ccc(C(C)(C)C)cc1	.	/	/	/	/	.	/	/
CCCCNC(=O)C1c2ccccc2OCC(=O)N1CCc1ccc(OC)c(OC)c1 (centres undefined)	.	/	/	/	/	.	/	/
COc1ccc(CCNC(=O)CSc2nc3[nH]ncc3c(=O)n2-c2ccccc2Br)cc1OC	.	.	.	.	.	.	/	/
SMILES	Tn6 DDE FP	Insulin prom up	ABCG2 block	ABCB1 inh	GRK2 inh	DDE Tn7 FP inh	Tn7 DDE conf	DDE Tn7 FP ctr
O=C(ONC(=O)C1C2C=CC(C2)C1C(=O)NOC(=O)c1ccccc1)c1ccccc1 (centres undefined)	.	/	/	/	/	.	/	/
COc1c(Cl)cc(C(=O)NCc2ccco2)cc1Cl	.	/	/	/	.	14	.	.
CCOc1ccc(CCN2C(=S)N([C@@H](Cc3ccc(O)cc3)CN3CCC[C@@H]3CN3C(=S)NC[C@@H]3CC(C)C)C[C@@H]2CC(C)C)cc1	.	/	/	/	/	14	.	.
Cc1cccc(NC(=O)CSc2nnnn2-c2ccc3c(c2)OCCO3)n1	.	.	.	.	.	15	.	.
C[C@@H]1CCCN1c1ccc2c(c1)OCCCN(C1CC1)S2(=O)=O	.	/	/	/	/	.	/	/
Cc1ccc(NC(=O)CSc2nnc(-c3cccnc3)n2Cc2ccco2)cc1C	.	/	/	/	/	.	/	/
COC(=O)[C@]12C[C@H](CC(=O)N3CCSCC3)C(=O)N(Cc3ccco3)C1=C[C@H](COCc1ccccc1)O[C@@H]2C	.	/	/	/	/	.	/	/
O=C(NCCC(=O)N1CCN(c2ccccn2)CC1)c1ccc([N+](=O)[O-])cc1	.	/	/	/	.	15	.	.
Cc1ccc(N=Cc2ccccc2O)cc1Cl	.	/	/	/	/	15	.	.
COc1cc2c(cc1OC)C(C)N(C(C)=O)CC2 (centres undefined)	.	/	.	.	.	.	/	/
CS(=O)(=O)c1ccccc1-c1nnc(-c2ccc(Cl)cc2)o1	.	.	.	.	.	.	/	/
O=[N+]([O-])c1cccc2c(S(=O)(=O)N3CCCCC3)cccc12	.	/	/	/	.	.	/	/
O=C(Nc1nnc(-c2ccco2)o1)c1ccc(Cl)s1	.	/	/	/	.	.	/	/
COc1ccccc1N1CCN(C(=O)c2oc3ccc(F)cc3c2C)CC1	.	/	.	.	.	16	.	.
CNc1c(NS(=O)(=O)c2ccc(OC)c(Cl)c2)c(=O)oc2ccccc12	.	/	/	/	.	.	/	/
Cc1[nH]ccc(=O)c1OCc1ccccc1	.	.	.	.	.	.	/	/
Cc1cc(=O)n(Cc2ccco2)c(=S)[nH]1	.	/	/	/	/	16	.	.
Cc1ccccc1C(=O)NCC(C)NC(=O)c1ccccc1C (centres undefined)	.	/	/	/	.	14	.	.
CCC1Sc2ccc(S(=O)(=O)CCC(=O)NCc3ccc(C)o3)cc2NC1=O (centres undefined)	.	/	/	/	.	.	/	/
C=CCN1C(=O)[C@@H](CC(=O)NCc2ccccc2)[C@]2(C(=O)OCC)CCCCC/C=C/12	.	/	/	/	/	.	/	/
COc1cccc(NC(=O)COC(=O)c2ccc(S(=O)(=O)NCc3ccco3)cc2)c1	.	.	.	.	.	15	.	.
Cc1cccc(C)c1NC(=O)C1(C)CN(S(C)(=O)=O)CC(=O)N1CCCN1CCOCC1 (centres undefined)	.	/	/	/	/	.	/	/
COC(=O)[C@]12C[C@H](CC(=O)NCCc3ccccc3OC)C(=O)N(Cc3cccc4ccccc34)C1=C[C@H](C(C)(C)C)O[C@@H]2C	.	/	/	/	/	.	/	/
Cc1c(O)nc2ccccn2c1=O	.	.	/	/	.	14	.	.
CC(C)c1nc(C#N)c(NN)o1	.	.	/	/	.	14	.	.
